Test results taken from ChEMBL document CHEMBL5352422, “Development of l-Dopa-containing diketopiperazines as blood-brain barrier shuttle” (Eur J Med Chem, 2022).
Converted amounts (≈) assume the structure as drawn. The source made the active and inactive calls. No cut-off for these calls is given here.

What was measured:
[1] = Induction of DNA damage in Primary human whole blood cell assessed as 8-OH-dG adducts formation at 500 nM incubated for 24 hrs by […] (reference value: 0.12 to 2.21 pg/ml); type: functional
[2] = tested on: PC-12; test: Inhibition of MPP+ induced GSH level in rat PC-12 cells at 100 nM preincubated with compound for 24 hrs followed by MPP+ treatment for 24 hrs by DTNB reagent based analysis; type: functional, cell-based; conditions: time 48.0 hrs
[3] = Genotoxicity in human Lymphocyte assessed as micronuclei formation measured per 1000 cells at 100 nM incubated for 72 hrs giemsa staining based analysis (reference value: 4.5 to 17.9); type: toxicity, cell-based; conditions: 0.1 µM
How it was run: (§1)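 Human whole-blood lymphocyte cultures with phytohemagglutinin, incubated with compound for 72 h at 37 °C. Cytochalasin B added at 44 h. Cells fixed in ice-cold methanol/acetic acid 1:1, cytospun, Giemsa-stained. At least 1000 binucleated lymphocytes per concentration scored for micronuclei by one observer.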

[4] = Solubility of the compound in water by HPLC-UV analysis; type: physicochemical
[5] = Stability in human plasma assessed as half life by HPLC method; type: ADME, cell-free
How it was run: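 Stock added to 37 °C human plasma diluted with 0.02 M phosphate buffer pH 7.4 to 80% plasma. Aliquots taken over time were quenched with 0.01 M HCl in methanol, centrifuged 5 min at 5000 g, and supernatant analyzed by HPLC-UV. t1/2 and k_obs are means of three experiments ± SD.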

[6] = Induction of DNA damage in rat Cerebral cortex cell assessed as 8-OH-dG adducts formation at 250 nM incubated for 24 hrs by […] (reference value: 0.14 to 1.92 pg/ml); type: functional, Cerebral cortex neuron
[7] = Antioxidant activity against rat Cerebral cortex cell assessed as H2O2 equivalent of total oxidative stress at 10 nM incubated for 24 hrs (0.7 to 2.3 micromolequiv/L); type: functional, Cerebral cortex neuron
[8] = Antioxidant activity against Primary human whole blood cell assessed as trolox equivalent of total antioxidant capacity at 100 nM incubated for 24 hrs (19.3 to 32.5 mmolequiv/L ); type: functional
[9] = Antioxidant activity against Primary human whole blood cell assessed as trolox equivalent of total antioxidant capacity at 500 nM incubated for 24 hrs (19.3 to 32.5 mmolequiv/L ); type: functional
[10] = Stability of the compound in stimulated gastric fluid at 40 mg/ml pepsin by measuring observed rate constant measured upto 60 mins by HPLC analysis; type: ADME; conditions: simulated gi fluid, 1 h
How it was run: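 USP simulated gastric fluid containing pepsin, preheated, in a 37 °C shaking water bath. Samples at 0, 15, 30 and 60 min were deproteinized with ice-cold acetonitrile containing 0.5% formic acid, centrifuged at 4 °C, filtered and analyzed by HPLC. Means of three experiments.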

[11] = Antioxidant activity against Primary human whole blood cell assessed as H2O2 equivalent of total oxidative stress at 10 nM incubated for 24 hrs (0.6 to 1.9 micromolequiv/L); type: functional
[12] = Genotoxicity in human Lymphocyte assessed as micronuclei formation measured per 1000 cells at 50 nM incubated for 72 hrs giemsa staining based analysis (reference value: 4.5 to 17.9); type: toxicity, cell-based; conditions: 0.05 µM; how it was run: as §1
[13] = Genotoxicity in human Lymphocyte assessed as sister chromatid exchange measured per cells at 10 nM incubated for 72 hrs giemsa staining based fluorescence method (reference value: 6.6 to 14.3); type: toxicity, cell-based; conditions: 0.01 µM
[14] = Induction of DNA damage in rat Cerebral cortex cell assessed as total DNA damage score at 250 nM incubated for 24 hrs by Comet assay (reference value: 36.8 to 89.2); type: functional, Cerebral cortex neuron
[15] = Stability of the compound in stimulated intestinal fluid at 10 mg/ml pancreatin by measuring half life measured upto 180 mins by HPLC analysis; type: ADME; conditions: simulated intestinal fluid with pancreatin
How it was run: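 USP simulated intestinal fluid containing pancreatin, in a 37 °C shaking water bath. Samples at 0, 60, 120 and 180 min were quenched with ice-cold acetonitrile containing 0.5% formic acid, centrifuged at 4 °C for 10 min, filtered and analyzed by HPLC. Means of three experiments ± SD.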

[16] = Antioxidant activity against rat Cerebral cortex cell assessed as trolox equivalent of total antioxidant capacity at 10 nM incubated for 24 hrs (14.7 to 27.5 mmolequiv/L ); type: functional, Cerebral cortex neuron
[17] = Induction of DNA damage in rat Cerebral cortex cell assessed as 8-OH-dG adducts formation at 500 nM incubated for 24 hrs by […] (reference value: 0.14 to 1.92 pg/ml); type: functional, Cerebral cortex neuron
How it was run: (§2)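 Primary rat cerebral cortex neurons from fetuses, grown in neurobasal medium with FCS on poly-D-lysine flasks and used after 8 days. Aqueous compound at 10–500 nM for 24 h at 37 °C. Untreated cultures served as negative control and MMC 10^-7 M as positive control. 8-OH-dG measured with a commercial ELISA-type kit and reported in pg/mL. Four independent experiments, mean ± SD.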

[18] = tested on: PC-12; test: Inhibition of MPP+ induced ROS production in rat PC-12 cells at 100 nM preincubated with compound for 24 hrs followed by MPP+ treatment for 24 hrs by DCFH-DA staining based fluorescence method; conditions: time 48.0 hrs
[19] = Stability of the compound in phosphate buffer assessed as chemical hydrolysis by measuring observed rate constant at pH 7.4; type: physicochemical
How it was run: (§3)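 Chemical hydrolysis at 37 °C in hydrochloric acid buffer pH 1.2 or phosphate buffer pH 7.4. Remaining compound followed by HPLC with UV detection. t1/2 and k_obs are means of three experiments ± SD.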

[20] = Induction of DNA damage in Primary human whole blood cell assessed as 8-OH-dG adducts formation at 50 nM incubated for 24 hrs by […] (reference value: 0.12 to 2.21 pg/ml); type: functional
[21] = Induction of DNA damage in rat Cerebral cortex cell assessed as 8-OH-dG adducts formation at 50 nM incubated for 24 hrs by […] (reference value: 0.14 to 1.92 pg/ml); type: functional, Cerebral cortex neuron; how it was run: as §2
[22] = Induction of DNA damage in rat Cerebral cortex cell assessed as 8-OH-dG adducts formation at 10 nM incubated for 24 hrs by Comet assay (reference value: 0.14 to 1.92 pg/ml); type: functional, Cerebral cortex neuron
[23] = Effective permeability of compound at 500 uM incubated for 18 hrs by […] method; type: ADME; conditions: read-out: Peff
How it was run: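 PAMPA-BBB: donor contained compound at 500 µM final in PBS pH 7.4 with 20% v/v MeOH. Incubated 18 h. Donor and acceptor concentrations measured by HPLC; effective permeability Pe (cm/s) calculated.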

[24] = Cytotoxicity against rat Cerebral cortex cell at 10 to 500 nM incubated for 24 hrs by LDH assay; type: toxicity, cell-based; conditions: cerebral cortex neuron, 0.5 µM, dose 10-500 nM
How it was run: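 Rat fetal cortical neuron or human whole-blood cultures treated 24 h at 37 °C with aqueous compound at 10–500 nM. LDH released into 100 µL of medium measured by kit as the rate of NAD+ reduction (lactate to pyruvate), absorbance increase at 490 nm. Mitomycin C 10^-7 M as positive control; four independent experiments.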

[25] = Induction of DNA damage in rat Cerebral cortex cell assessed as total DNA damage score at 50 nM incubated for 24 hrs by Comet assay (reference value: 36.8 to 89.2); type: functional, Cerebral cortex neuron
[26] = Stability of the compound in phosphate buffer assessed as chemical hydrolysis by measuring half life at pH 7.4; type: physicochemical; how it was run: as §3

Row | SMILES | Activity [1] [pg/mL] | inhibition [2] | Activity [3] | solubility [4] [µg/mL] | half-life [5] [h] | Activity [6] [pg/mL] | Activity [7] [umolequiv/L] | Activity [8] [mmolequiv/L] | Activity [9] [mmolequiv/L] | Kobs [10] [h⁻¹] | Activity [11] [umolequiv/L] | Activity [12] | Activity [13] | Activity [14] | half-life [15] [h] | Activity [16] [mmolequiv/L] | Activity [17] [pg/mL] | inhibition [18] | Kobs [19] [h⁻¹] | Activity [20] [pg/mL] | other results
1 | C#CCSC[C@H]1NC(=O)[C@H](Cc2ccc(OC(C)=O)c(OC(C)=O)c2)NC1=O | 0.13 | Active | 4.9 | 630 (≈ 1560 µM) | 2.09 | 0.14 | 0.7 | 19.5 | 19.4 | 0.012 | 0.6 | 4.8 | 6.5 | 37.6 | 3.51 | 14.7 | 0.15 | Active | 0.015 | 0.11 | Activity [21]: 0.14 pg/mL; Activity [22]: 0.14 pg/mL; Papp at 18 h, 500 µM [23]: 4.88 ×10⁻⁶ cm/s; Activity [24]: Non-Toxic; Activity [25]: 37.2; half-life [26]: 47.5 h
2 | C=CCSC[C@H]1NC(=O)[C@H](Cc2ccc(OC(C)=O)c(OC(C)=O)c2)NC1=O | 0.13 | inactive | 5 | 323 (≈ 795 µM) | 0.096 | 0.15 | 0.7 | 19.7 | 18.4 | 0.031 | 0.6 | 4.9 | 6.8 | 37.4 | 0.68 | 15.1 | 0.15 | Active | 0.022 | 0.12 | Activity [21]: 0.13 pg/mL; Activity [22]: 0.14 pg/mL; Papp at 18 h, 500 µM [23]: 2.42 ×10⁻⁶ cm/s; Activity [24]: Non-Toxic; Activity [25]: 36.4; half-life [26]: 30.9 h
